High-throughput results as filed in PubChem BioAssay.
core dimer inh = HCV core protein dimerization inhibition. 0.33% of 300,000 active. TR-FRET GST/Flag-core106 dimerization, 1536-well. inhibition, % at 5 µM;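 active = inhibition above the mean of all tested compounds plus 3 SD, set per screening campaign, cut at about 45% in these data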
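System: GST-tagged and Flag-tagged HCV core protein residues 1-106 / Input: core106 proteins, GST 13.5 nM and Flag 17 nM / Buffer or medium: KF-containing HEPES buffer, pH 7.45, DTT, CHAPS, BSA / Probe or stimulus: Eu-anti-GST and XL665-anti-Flag labelled anti-tag antibodies / Schedule: 4 h, 22.5 °C incubation / Technique: TR-FRET 671 and 617 nm emission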
PfM18AAP inh = blocks P. falciparum M18 aspartyl aminopeptidase; recombinant PfM18AAP, H-Glu-NHMec fluorogenic cleavage; inhibition, % at 7.35 µM; 1.2% of 290,000 active;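 active = inhibition above the campaign mean inhibition over all tested compounds plus 3 SD, cut at about 28% in these data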
ALR H2O2 inh = human ALR oxidase inhibition via reduced H2O2; 3.8% of 290,000 active; purified ALR, DTT oxidation, H2O2 HRP-luminol luminescence; inhibition, % (test concentration not listed);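 active = mean replicate inhibition above about 79%, with every replicate also reaching it, limit read from the data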
Target sequence (P55789 whole entry, looked up): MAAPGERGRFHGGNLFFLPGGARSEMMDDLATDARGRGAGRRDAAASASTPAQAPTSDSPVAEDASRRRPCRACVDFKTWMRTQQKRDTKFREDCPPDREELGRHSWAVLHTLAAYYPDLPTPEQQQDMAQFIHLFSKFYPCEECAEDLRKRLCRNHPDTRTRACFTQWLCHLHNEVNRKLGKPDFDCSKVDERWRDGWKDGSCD
EBNA-1 inhibitor = blocks EBNA-1 binding to DNA | EBNA-1 DNA binding, fluorescence polarization | inhibition, % at 14.8 µM | 0.34% of 300,000 active | AID 1950; in the data active = inhibition above about 28%
ZTA DNA inh = counter-screen for EBNA-1 inhibitors: inhibitors of Epstein-Barr virus ZTA; ZTA-DNA binding, fluorescence polarization; inhibition, % at 11 µM; 0.15% of 320,000 active; AID 2234; in the data active = inhibition above about 33%
Target sequence (P03206 whole entry, looked up): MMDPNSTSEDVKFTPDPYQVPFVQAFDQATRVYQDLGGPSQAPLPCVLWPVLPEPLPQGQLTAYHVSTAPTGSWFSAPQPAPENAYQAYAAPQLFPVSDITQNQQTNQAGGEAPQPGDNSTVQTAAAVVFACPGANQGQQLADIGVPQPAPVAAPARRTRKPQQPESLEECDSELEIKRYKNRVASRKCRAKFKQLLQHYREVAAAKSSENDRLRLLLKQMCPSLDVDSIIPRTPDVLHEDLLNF
NS3 helicase inh = blocks Hepatitis C virus NS3 helicase unwinding; NS3 helicase DNA unwinding, Cy5 molecular beacon fluorescence; inhibition, % at 10.9 µM; 0.56% of 290,000 active;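 active = inhibition above the mean of all tested compounds plus 3 SD, set per campaign, cut at about 35% in these data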
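assay system = NS3 helicase fragment of HCV | buffer or medium = MOPS pH 6.5, MgCl2, DTT, Tween20, BSA | timing = 60 min unwinding reaction at 25 °C after ATP addition | signal = Cy5 beacon fluorescence read at start and 1 h | read-out basis = % inhibition of unwinding | control set = low DMSO, high thioflavine S at 110 µM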
NS3 hel confirm = confirmation of Hepatitis C virus NS3 helicase inhibitors; inhibition, % at 10.9 µM; shares compounds with NS3 helicase inh; 31% of 1,600 active; AID 1943; NS3 helicase DNA unwinding, Cy5 molecular beacon fluorescence;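 active = inhibition above the mean of all tested compounds plus 3 SD, cutoff set per campaign, cut at about 36% in these data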
FID counter trip = counter-screen for HCV NS3 helicase inhibitors: DNA intercalator displacement | shares compounds with NS3 helicase inh | inhibition, % at 7.9 µM | AID 1945 | 4% of 1,600 active | DNA fluorescent intercalator displacement, fluorescence; in the data active = inhibition above about 37%;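 note: higher means more displacement of ethidium bromide from the DNA hairpin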
FID counter DR = counter-screen for HCV NS3 helicase inhibitors: DNA intercalator displacement dose response; shares compounds with NS3 helicase inh; fluorescent intercalator displacement from DNA, fluorescence; IC50, µM; 120 tested, under 10 active; AID 2172; call rule not given here
Of the large screens only hits and unclear results are named; the others gave an inactive call (follow-up assays come after a bar, where shown). A selection: hits, their analogues and other compounds. The true share with any hit is near 5.2%.

CC(=O)c1ccc(NC(=O)c2ccc3nc(-c4ccco4)c(-c4ccco4)nc3c2)cc1	core dimer inh 78.1, NS3 helicase inh 38.7 | NS3 hel confirm 77.9 | FID counter trip inactive
Cc1cc(C=O)c(C)n1-c1cccc(C(=O)O)c1	none
Cc1cc2oc(=O)cc(CN3CCCCC3C)c2cc1C (centres undefined)	NS3 helicase inh 36.2 | NS3 hel confirm inactive | FID counter trip inactive
Cc1cccc(NC(=S)NCCc2ccccn2)c1	none
CC(NC(=O)/C=C/c1ccco1)c1nc2ccccc2n1Cc1cccc(Cl)c1 (centres undefined)	NS3 helicase inh 36.3 | NS3 hel confirm inactive | FID counter trip inactive
Cc1noc(C)c1S(=O)(=O)N1CCCN(C(=O)/C=C/c2ccccc2F)CC1	none (no result: core dimer inh, PfM18AAP inh, EBNA-1 inhibitor, NS3 helicase inh)
O=C(Nc1ccc2c(c1)COC2=O)c1ccc(Cl)c(Cl)c1	none
O=C(CC1Nc2cccc3cccc(c23)NC1=O)Nc1ccccc1 (centres undefined)	NS3 helicase inh 67.1 | NS3 hel confirm inactive | FID counter trip inactive
Cc1cc(=O)[nH]c(N/N=C/c2cccs2)n1	none
CCCCNC(=O)[C@H]1C[C@H]1[C@@H](O)[C@H](CO)NC(=O)[C@H](CC(C)C)NC(=O)OC(C)(C)C	NS3 helicase inh 36.1 | NS3 hel confirm inactive | FID counter trip inactive
O=C(Nc1ccc(Cl)cc1)N1CCN(c2ccccc2)CC1	none
O=C(c1ccc([N+](=O)[O-])cc1)N1CCN(C2=NS(=O)(=O)c3ccccc32)CC1	none
COc1ccc(C(=O)NC(=S)NNC(=O)c2cnccn2)cc1	none
Cc1cccc(NC(=O)CN(C)C(=O)C2CC2)c1C	none (no result: core dimer inh, PfM18AAP inh, EBNA-1 inhibitor, NS3 helicase inh)
CCOC(=O)c1c(NC(=O)C2C3CCC(O3)C2C(=O)O)sc(C)c1-c1ccc(F)cc1 (centres undefined)	NS3 helicase inh 54.6 | NS3 hel confirm 60.6 | FID counter trip inactive
Cc1cc(C)cc(CC2CC(=O)N(c3ccc([N+](=O)[O-])cc3)C2=O)c1 (centres undefined)	none
Cc1cccc(C(=O)NCC(=O)OCC(=O)c2ccc(Cl)s2)c1	none (no result: core dimer inh, EBNA-1 inhibitor, ZTA DNA inh)
COc1ccccc1NC(=O)/C=C\c1ccco1	NS3 helicase inh 52.7 | NS3 hel confirm inactive | FID counter trip inactive
O=C(c1ccc2nc(-c3ccco3)c(-c3ccco3)nc2c1)N1CCN(c2ncccn2)CC1	core dimer inh 62.5, NS3 helicase inh 52.8 | NS3 hel confirm 83.6 | FID counter trip inactive | FID counter DR inactive
Cc1cc(O)c(C=O)c2c1C(=O)Oc1c(CO)c(O)c3c(c1O2)C(O)OC3=O (centres undefined)	ALR H2O2 inh 98.7, ZTA DNA inh 97.0, NS3 helicase inh 46.9 | NS3 hel confirm 61.6 | FID counter trip 85.7
NC(=O)C1CCN(CC(=O)N2N=CCC2c2ccccc2)CC1 (centres undefined)	none
CC(C)c1ccc(OCC(=O)NC(Cc2c[nH]c3ccccc23)C(=O)O)cc1 (centres undefined)	NS3 helicase inh 48.0 | NS3 hel confirm 62.0 | FID counter trip inactive
COc1ccc(NC(=O)CSc2nc3ccccc3c(=O)n2CCCC(=O)NCC2CCCO2)c(OC)c1 (centres undefined)	none
O=c1c2ccccc2sc2nc(C3CCCCC3)n(Cc3ccco3)c(=O)c12	NS3 helicase inh 39.6 (no result: core dimer inh, ALR H2O2 inh, EBNA-1 inhibitor, ZTA DNA inh) | NS3 hel confirm inactive | FID counter trip inactive
S=C(Nc1ccc(N2CCOCC2)cc1)Nc1ccc2nc(-c3ccco3)c(-c3ccco3)nc2c1	core dimer inh 83.1, PfM18AAP inh 44.5, NS3 helicase inh 54.7 | NS3 hel confirm inactive | FID counter trip inactive
O=Nc1c(O)[nH]c2ccc(F)cc12	none
ClCc1csc(N/N=C/c2cccs2)n1	NS3 helicase inh 43.2 | NS3 hel confirm inactive | FID counter trip inactive
CCc1ccc(-n2c(SCC(=O)N3Cc4ccccc4CC3C(=O)O)nnc2-c2ccncc2)cc1 (centres undefined)	NS3 helicase inh 42 | NS3 hel confirm inactive | FID counter trip inactive
O=C(c1ccc(CN2CCc3ccccc3C2)cc1)N1CCN(c2ccccc2)CC1	none
Cc1cccc(N=C2NC(=O)/C(=C/C=C/c3ccco3)S2)c1C	core dimer inh 58.6, NS3 helicase inh 44.8 (no result: ALR H2O2 inh) | NS3 hel confirm 88.2 | FID counter trip inactive | FID counter DR inactive
COc1ccccc1N1CCN(C(=O)CSc2nc(C)c(Cc3ccccc3)c(=O)[nH]2)CC1	NS3 helicase inh 41.4 | NS3 hel confirm inactive | FID counter trip inactive
O=C(Nc1ccccc1)c1ccc2nc(-c3ccco3)c(-c3ccco3)nc2c1	core dimer inh 75.2, NS3 helicase inh 45.8 | NS3 hel confirm 78.0 | FID counter trip 52.9
Cc1cccc(NC(=S)NC(=O)/C=C/c2ccco2)n1	NS3 helicase inh 76.9 (no result: ALR H2O2 inh) | NS3 hel confirm inactive | FID counter trip inactive
O=C1OCc2cccc([N+](=O)[O-])c21	none
CCCS(=O)(=O)N1CCCC(C(=O)c2ccccc2OC)C1 (centres undefined)	none
COc1cccc(/C=C2\Oc3cc(OC(=O)N4CCOCC4)ccc3C2=O)c1	none
CC(C)N1CC(C(=O)Nc2cccc([N+](=O)[O-])c2)CC1=O (centres undefined)	none
CC(C)CCc1noc(CN2CCN(c3ccc(Cl)cn3)CC2)n1	none
CCOc1ccc(CCNC(=O)c2ccc(C)c(NC3=NC4CS(=O)(=O)CC4S3)c2)cc1 (centres undefined)	none
CC(C)CCN(C(=O)Nc1ccccc1)C(C)c1cccs1 (centres undefined)	none
CC(=O)C1=C(O)C(=O)N(c2ccc(Br)cc2)C1c1cccc(F)c1 (centres undefined)	NS3 helicase inh 36.9 (no result: ALR H2O2 inh) | NS3 hel confirm inactive | FID counter trip inactive
O=C(O)COc1ccccc1C(Nc1cccnc1)c1cc(Cl)c2cccnc2c1O (centres undefined)	NS3 helicase inh 37.1 (no result: core dimer inh, ALR H2O2 inh, EBNA-1 inhibitor, ZTA DNA inh) | NS3 hel confirm 69.2 | FID counter trip 80.7
Cc1nnc(Cn2cnc3c2c(=O)n(C)c(=O)n3C)o1	NS3 helicase inh 39.4 | NS3 hel confirm inactive | FID counter trip inactive
CCc1nnc(NS(=O)(=O)c2ccc(NC(=S)NC(=O)c3ccc(Br)cc3)cc2)s1	NS3 helicase inh 57.8 | NS3 hel confirm 48.9 | FID counter trip inactive
O=C1NC(=Nc2ccccc2)S/C1=C\c1ccccc1	NS3 helicase inh 39.7 | NS3 hel confirm inactive | FID counter trip inactive
CCn1c(SCC(=O)Nc2cccc(OC)c2)nc2c(c1=O)SCC2	none (no result: PfM18AAP inh, NS3 helicase inh)
